Compounds with a hit are over-represented: about 3.9% of the library has one in this group of screens.
STAT3 activator = activators of IL-6 induced STAT3 signaling; activation (% of control), % at 5.6 µM; U3A cells, IL-6 STAT3-luciferase reporter, luminescence; 100% = signal with IL-6 EC80 alone; actives 0.91% (n = 190,000); AID 871;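 active means activation above the screen-wide mean of compound activation plus 3 SD, cut at about 130% in these data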;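 further: 0% = background luminescence of wells with medium and substrate only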
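Material: STAT1-lacking human U3A cells, STAT3 luciferase reporter | Benchmarks: IL-6-only wells as 100% reference | Probe or stimulus: IL-6 (33 ng/mL) | Timing: Compound 1 h, then IL-6 6 h at 37 °C | Detection: Luminescence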
Pf gamet viab = P. falciparum stage V gametocyte viability inhibition. inhibition, % at 10.9 µM. AID 743093. P. falciparum stage V gametocytes, ATP luminescence, 24 h. actives 0.065% (n = 150,000);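 active means inhibition above the mean plus 3 SD of compounds within the control limits, set per campaign, cut at about 38% in these data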;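 further: 0% = DMSO wells and 100% = medium only without gametocytes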
STAT1 blocker = STAT1 signaling inhibition; NIH 3T3 STAT1-luciferase reporter, IFN-gamma, luminescence; inhibition, % at 5.5 µM; actives 0.35% (n = 200,000);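 active means inhibition above a set limit, the mean inhibition across all tested compounds plus 3 SD, cut at about 34% in these data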;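 further: 0% = IFN-gamma with DMSO and 100% = IFN-gamma with 300 µM nifuroxazide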
APP 5'UTR act = APP 5'UTR luciferase reporter activation; actives 1% (n = 190,000); activation, % at 2 µM; AID 1276; SH-SY5Y APP 5'UTR luciferase reporter, luminescence; zero percent = DMSO vehicle wells;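 active means activation above a set limit, based on mean plus 3 SD of controls, cut at about 140% in these data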
STAT1 act = activators of IFN-gamma induced STAT1 signaling; NIH 3T3 STAT1-luciferase reporter, luminescence; 100% = IFN-gamma alone, no compound; activation (% of control), % at 5.5 µM; actives 2.6% (n = 200,000);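 active means activation above the screen-wide mean activation plus 3 SD, cut at about 130% in these data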;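 further: raw ratio to IFN-gamma control signal so 100% means no change and 0% no light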
NF-kB neuron act = compounds increasing NF-kB expression in human neuronal cells; NF-kB reporter expression; active compounds read high; fold change at 12.5 µM; actives 1.6% (n = 190,000); AID 1239; in the data active means fold change above about 3.3
Starred values were filed as active, the others as inactive; . = no result given.

SMILES	STAT3 activator	Pf gamet viab	STAT1 blocker	APP 5'UTR act	STAT1 act	NF-kB neuron act
C=CCNC(=S)NC(=O)c1oc2ccccc2c1C	107	-27	-40	57	134*	2
Fc1ccc(-n2nnc(-c3cccnc3)n2)cc1	.	.	-51	24	149*	2.1
O=C(CCc1nnc(-c2ccc3c(c2)OCO3)o1)N1CCC(c2ccc(F)cc2)C1 (stereo not given)	116	-6	-39	50	134*	1.2
O=C(O)c1cc(N/N=C/C(Cl)=C/c2ccccc2)ccc1Cl	62	8	59*	120	45	0.96
Cc1ccc(-c2nc3cc(C)ccc3o2)cc1	34	.	32	175*	71	1.6
COc1ccc(C2=Nc3ccccc3OC2)cc1	100	.	-25	128	123	8.4*
O=C(NCCc1ccc(F)cc1)Nc1ccc2c(c1)OCO2	106	0	-38	48	134*	2.2
O=C(NCCOCc1ccccc1)C(c1ccccc1)c1ccccc1	99	3	6	19	93	0.91
CSC1=NC(C(Cl)(Cl)Cl)N=C(c2ccccc2)N1 (stereo not given)	96	-18	6	-6	92	0.88
COc1ccccc1N1CCN(/N=C/C=C\c2ccco2)CC1	107	1	-41	73	137*	4*
COc1cccc(CNCc2ccccc2Br)c1OC	.	8	.	.	.	.
O=C(CCc1ccccc1)Nc1ccc(NC(=O)c2ccco2)cc1	101	5	-8	3	107	1.2
COc1cc(/C=N/NS(=O)(=O)c2ccc(C)cc2)ccc1OCc1cccc(C(=O)O)c1	61	3	72*	-31	32	2.3
CCCCCCc1ccc(-c2ncc(N)cn2)cc1	100	-14	-42	70	139*	4.4*
CNC(=O)/C(C#N)=C/c1ccc(-c2ccc(Cl)cc2)o1	94	15	-44	58	142*	1.9
Cc1cc(NC(=O)c2ccccc2[N+](=O)[O-])ccc1Br	94	-33	-44	47	138*	2.2
CCCC(=O)Nc1ccc2c(c1)nc(CCN1CCCCC1)n2C	.	2	.	.	.	.
COCc1cc(C)nc(Oc2ccccc2)c1C#N	97	1	-2	20	100	1.2
CN(C)c1ccc(/C=c2\sc3n(c2=O)CCCN=3)cc1	46	11	-55	142*	150*	5.7*
CCc1ccc(NC(=S)Nc2cc(C(=O)O)ccc2N2CC3CC(C2)c2cccc(=O)n2C3)cc1 (stereo not given)	99	-2	-11	24	109	1.2
Clc1ccc(Nc2nc(-c3ccncc3)cs2)cc1	123	.	-42	2	137*	.
Cc1[nH]c2ccccc2c1/C=N/NC(=O)Nc1ccccc1	148*	2	-31	49	131*	1.1
COC(=O)c1ccccc1Oc1cc(C(F)(F)F)nc(-c2ccccn2)n1	.	-8	.	.	.	.
O=C(/C=C/Nc1ccc(F)cc1)c1ccco1	77	.	-24	146*	127	5.1*
Cc1ccc(NC(=O)c2ccc3nc[nH]c3c2)cc1C	91	-4	-47	106	143*	3.2
SMILES	STAT3 activator	Pf gamet viab	STAT1 blocker	APP 5'UTR act	STAT1 act	NF-kB neuron act
Cn1c(-c2sc(=S)n(-c3ccccc3)c2N)nc2ccccc21	133*	-31	-3	-2	103	1.5
COc1ccc(-c2nnc3n2N=C(C)CS3)cc1	93	-23	4	-4	96	1.2
Cc1nc2c3cnn(-c4ccc(C)c(C)c4)c3ncn2n1	99	.	-53	.	148*	4.3*
CCN(CCn1cccn1)C(=O)CCc1nnc(-c2ccc3c(c2)OCO3)o1	104	-6	-20	6	117	1.4
O=C(N/N=C/c1cc2c(cc1Br)OCO2)c1c[nH]c2ccccc12	90	-4	-51	94	143*	0.91
CCCCC/C=C/C1=CC(=O)C[C@H](c2ccc(OC)c(OC)c2)C1	.	-1	.	.	.	.
COc1cccc(C(C(=O)NC2CCCC2)N(CC2CCCO2)C(=O)Cc2cccs2)c1 (stereo not given)	105	-41	2	20	96	0.99
O=C(/C=C/NNC(=O)c1ccc(Cl)cc1)c1ccccc1	105	-12	-36	1	133*	0.91
CC(=O)Nc1ccc(N=Cc2c(O)c(C(=O)Nc3ccccc3)cc3ccccc23)cc1	145*	-15	11	7	89	1.1
Cc1ccc(C(=O)Cn2nc(C(=O)O)c3ccccc3c2=O)cc1C	.	-23	.	.	.	.
COc1cc([N+](=O)[O-])ccc1N/C=C/C(=O)c1cccs1	44	-1	47*	136*	58	4.3*
COC(=O)/C(=C/c1c[nH]c2ccccc12)NC(C)=O	100	.	10	13	91	1.2
COC(=O)CCn1nnc(-c2ccc(C(C)C)cc2)n1	34	2	48*	-77	57	0.37
Cc1ccccc1C(=O)Nc1cccc(NC(=O)c2ccccc2[N+](=O)[O-])c1	.	-8	.	.	.	.
Cc1cc(C)nc(NC(=NCCc2c[nH]c3ccccc23)NC(=O)Nc2ccc(Cl)cc2)n1	95	.	10	-1	91	0.95
Cc1ccc(N2C(=O)SC(Cc3ccccc3)C2=O)cc1 (stereo not given)	.	11	.	.	.	.
CN1CCN(c2ccc(-c3ccc4ccccc4n3)cc2)CC1	9	.	95*	-51	11	0.34
Cc1ccc(NC(=O)C(C)N2C(=O)c3ccccc3C2=O)cc1C (stereo not given)	.	1	.	.	.	.
CCCn1c(O)c(C=Nc2ccccc2)sc1=S	95	29	-43	25	138*	1.7
COc1cc(OC)cc(C(=O)Nn2cc(C(=O)Nc3ccccc3F)c3ccccc3c2=O)c1	134*	0	19	-13	84	1.5
COc1ccc(OC)c(Cc2nnc(CCC(=O)N3CCCCC3)o2)c1	113	21	-37	19	132*	1.9
C=C(C)COc1ccc2c3c(c(=O)oc2c1OCC(=C)C)CCC3	98	18	0	-12	100	3.5*
CC(C)(C)NC(=O)NC(=O)COC(=O)CNS(=O)(=O)c1ccc(Br)cc1Cl	102	10	0	18	99	1.1
CC(=O)c1sc(Nc2cccc(C)c2)nc1C	90	-10	-28	9	123	1.2
CCCNC(=S)N(Cc1ccccc1)Cc1nc2ccccc2c(=O)[nH]1	104	-17	1	0	99	1.4
O=C(/C=C/Nc1ccccc1)c1ccc(Oc2ncccn2)cc1	68	.	-66	22	156*	3.5*
COc1ccc(C(=S)N2CCOCC2)cc1OS(=O)(=O)c1ccccc1[N+](=O)[O-]	102	16	-2	-4	102	0.77
Cc1nc2ccc(NC(=O)Cc3c(F)cccc3Cl)cc2s1	.	-43	.	.	.	.
COc1ccc(/C(N)=N/OC(=O)c2ccco2)cc1	56	.	53*	182*	50	0.96
O=c1oc2ccccc2cc1NCc1ccccc1O	106	.	-3	80	102	3.6*

Bioassay records from PubChem.
